Reference: ChEMBL document CHEMBL4033790, “Design and Synthesis of Novel Deuterated Ligands Functionally Selective for the γ-Aminobutyric Acid Type A Receptor (GABAAR) α6 Subtype with Improved Metabolic Stability and Enhanced Bioavailability” (J Med Chem, 2018)

Tests used:
[1] = Drug level in mouse liver microsomes treated with 8-Chloro-2-(3-methoxy-d3-phenyl)-2,5-dihydro-3H-pyrazolo[4,3-c]quinolin-3-one after 60 mins by LC-MS analysis; type: ADME; conditions: 1 h
[2] = Drug level in human liver microsomes treated with 8-Chloro-2-(3-methoxy-d3-phenyl)-2,5-dihydro-3H-pyrazolo[4,3-c]quinolin-3-one after 60 mins by LC-MS analysis; type: ADME; conditions: 1 h
Rattus norvegicus [3] = experiment: Toxicity in Wistar rat assessed as open arm entries at 10 mg/kg, ip administered for 45 mins measured for 5 min by elevated plus maze apparatus method (reference value: 23.07 +/- 5.47%); type: organism-based; conditions: in vivo
[4] = Metabolic stability in mouse liver microsomes assessed as parent compound remaining at 10 uM after 60 mins by LC-MS analysis; type: ADME, microsome; conditions: read-out: Stability
Method in brief: (§1)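 The 60 min samples of the microsomal incubation (10 μM compound, human or mouse liver microsomes at 0.5 mg/mL, NADPH regenerating system, 37 °C) were analysed by LC-MS. Detection used SIM mode with dual ESI/APCI ionization, calibrated to the retention times and masses of the parent and its O-demethylated metabolites. Peak intensities were measured.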

Mus musculus [5] = experiment: Neurotoxicity in Swiss Webster mouse assessed as induction of motor impairment at 60 mg/kg administered via oral gavage measured after 10 to 60 mins by rotarod method; type: toxicity, organism-based; conditions: in vivo
[6] = Cmax in Wistar rat brain at 10 mg/kg, ip administered as single dose measured at 5 to 720 mins post dose by HPLC-MS/MS analysis; type: ADME, organism-based; design: dose 10 mg/kg, route intraperitoneal
Method in brief: (§2)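 Male Wistar rats (250-350 g) given a single 10 mg/kg i.p. dose of a 5 mg/ml suspension in 85% distilled water, 14% propylene glycol, 1% Tween 80. Three rats per time point (5, 20, 60, 180, 720 min). Blood and brain were collected after sacrifice. Drug was recovered by solid phase extraction and quantified by HPLC-MS/MS.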

Rattus norvegicus [7] = experiment: Toxicity in Wistar rat assessed as closed arm entries at 10 mg/kg, ip administered for 45 mins measured for 5 min by elevated plus maze apparatus method (reference value: 3.63 +/- 0.42); type: organism-based; conditions: in vivo
[8] = AUC (0 to 12 hrs) in Wistar rat plasma at 10 mg/kg, ip administered as single dose by HPLC-MS/MS analysis; type: ADME, organism-based; design: time < 12 hr, dose 10 mg/kg, route intraperitoneal
[9] = Tmax in Wistar rat brain at 10 mg/kg, ip administered as single dose by HPLC-MS/MS analysis; type: ADME, organism-based
Method in brief: (§3)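 Male Wistar rats (250–350 g) received a single i.p. dose of 10 mg/kg as a 5 mg/ml suspension in 85% water, 14% propylene glycol and 1% Tween 80. Three rats per time point were sacrificed at 5, 20, 60, 180 and 720 min for plasma and brain. Samples were cleaned up by solid-phase extraction and quantified by HPLC-MS/MS.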

[10] = Ratio of brain AUC (0 to t) to plasma AUC (0 to t), Kp of the compound in Wistar rat at 10 mg/kg, ip administered as single dose by HPLC-MS/MS analysis; type: ADME, organism-based
[11] = biological target: Voltage-gated inwardly rectifying potassium channel KCNH2 (Homo sapiens, UniProt Q12809); experiment: Displacement of [3H]-dofetilide from human ERG expressed in HEK cell membranes at >10 uM after 60 to 90 mins by scintillation counting
Voltage-gated inwardly rectifying potassium channel KCNH2, sequence (Q12809 whole entry): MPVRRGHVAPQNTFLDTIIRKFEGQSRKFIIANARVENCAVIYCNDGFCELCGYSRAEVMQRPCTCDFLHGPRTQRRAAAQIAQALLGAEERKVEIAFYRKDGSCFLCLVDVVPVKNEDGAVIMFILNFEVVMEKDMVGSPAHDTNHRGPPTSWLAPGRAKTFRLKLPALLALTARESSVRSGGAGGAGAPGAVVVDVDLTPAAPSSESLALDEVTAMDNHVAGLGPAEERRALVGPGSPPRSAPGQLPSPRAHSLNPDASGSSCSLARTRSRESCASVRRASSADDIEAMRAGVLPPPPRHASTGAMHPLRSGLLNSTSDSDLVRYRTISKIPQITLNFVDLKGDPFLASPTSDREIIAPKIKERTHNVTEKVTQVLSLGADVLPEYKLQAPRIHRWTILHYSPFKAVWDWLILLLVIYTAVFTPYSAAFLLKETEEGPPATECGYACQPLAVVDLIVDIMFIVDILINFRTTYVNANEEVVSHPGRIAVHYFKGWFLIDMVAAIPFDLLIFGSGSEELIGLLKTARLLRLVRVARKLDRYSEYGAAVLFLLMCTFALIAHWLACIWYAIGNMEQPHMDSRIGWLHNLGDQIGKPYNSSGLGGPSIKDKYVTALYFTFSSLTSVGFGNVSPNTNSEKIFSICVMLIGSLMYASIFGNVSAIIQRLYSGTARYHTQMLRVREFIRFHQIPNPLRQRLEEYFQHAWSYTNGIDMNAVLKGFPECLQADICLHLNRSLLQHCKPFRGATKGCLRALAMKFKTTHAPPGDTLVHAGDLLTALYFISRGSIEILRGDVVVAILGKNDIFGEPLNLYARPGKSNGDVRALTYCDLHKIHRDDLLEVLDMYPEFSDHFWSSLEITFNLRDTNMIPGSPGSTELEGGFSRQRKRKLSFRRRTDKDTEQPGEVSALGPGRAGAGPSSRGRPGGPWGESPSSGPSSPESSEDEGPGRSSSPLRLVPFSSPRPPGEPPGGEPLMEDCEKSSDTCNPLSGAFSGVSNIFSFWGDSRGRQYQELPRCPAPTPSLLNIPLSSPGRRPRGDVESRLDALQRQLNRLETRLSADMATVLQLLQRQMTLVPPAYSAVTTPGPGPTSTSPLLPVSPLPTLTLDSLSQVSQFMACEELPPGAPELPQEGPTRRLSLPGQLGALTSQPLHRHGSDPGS

HEK-293T = experiment: Cytotoxicity against HEK293T cells assessed as reduction in cell viability up to 400 uM after 48 hrs by CellTiter-Glo assay; type: cell-based; conditions: human
Method in brief: (§4)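 HEK293T and HepG2 cells grown in high-glucose DMEM with non-essential amino acids, 10 mM HEPES, penicillin/streptomycin and 10% heat-inactivated FBS. Cells were harvested with trypsin and plated; compound was pin-transferred 3 h later. Incubation was 48 h, then CellTiter-Glo luminescence was read. Controls were DMSO (negative) and a cytotoxic aminoketone (positive). Quadruplicates, three independent runs, normalized to controls, nonlinear regression.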

Rattus norvegicus [12] = experiment: Toxicity in Wistar rat assessed as grip strength by measuring peak force of pull necessary to overcome strength of animal's grip at 10 mg/kg, ip (reference value: 2.79 +/- 0.16 kg/kg); type: organism-based; conditions: in vivo
Rattus norvegicus [13] = experiment: Toxicity in Wistar rat assessed as total distance traveled at 10 mg/kg, ip administered for 45 mins by cued water-maze method (reference value: 8.04 +/- 1.16 meter); type: organism-based; conditions: in vivo, 0.75 h
HepG2 = experiment: Cytotoxicity against human HepG2 cells assessed as reduction in cell viability up to 400 uM after 48 hrs by CellTiter-Glo assay; type: cell-based; conditions: hepg2, 48 h; method in brief: as §4
[14] = Tmax in Wistar rat plasma at 10 mg/kg, ip administered as single dose by HPLC-MS/MS analysis; type: ADME, organism-based; method in brief: as §3
Rattus norvegicus [15] = experiment: Toxicity in Wistar rat assessed as total distance traveled at 10 mg/kg, ip administered for 45 mins measured for 5 min by elevated plus maze method (reference value: 6.71 +/- 0.56 meter); type: organism-based; conditions: in vivo
Liver = experiment: Half life in mouse liver microsomes at 10 uM by LC-MS/MS analysis; type: ADME, microsome
Method in brief: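 Compound at 10 μM final was preincubated 5 min at 37 °C with NADPH regenerating system in phosphate buffer, pH 7.4. Human or mouse liver microsomes (0.5 mg/mL protein) were added to start the reaction. Samples were taken at 0 (no microsomes) and 10–60 min and measured by LC-MS/MS against an internal standard. Half-life = 0.693/k, with k the slope of ln peak-area ratio versus time. Three experiments, each in duplicate.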

Rattus norvegicus [16] = experiment: Hyperlocomotor activity in Wistar rat assessed as total distance travelled at 10 mg/kg, ip after 60 mins; type: ADME, organism-based; conditions: in vivo, 1 h
[17] = Cmax in Wistar rat plasma at 10 mg/kg, ip administered as single dose measured at 5 to 720 mins post dose by HPLC-MS/MS analysis; type: ADME, organism-based; design: dose 10 mg/kg, route intraperitoneal; method in brief: as §2
[18] = Metabolic stability in human liver microsomes assessed as parent compound remaining at 10 uM after 60 mins by LC-MS analysis; type: ADME, microsome; conditions: read-out: Stability; method in brief: as §1
Rattus norvegicus [19] = experiment: Toxicity in Wistar rat assessed as average swim speed at 10 mg/kg, ip administered for 45 mins by cued water-maze apparatus method (reference value: 0.21 +/- 0.01 meter/s); type: organism-based; conditions: in vivo, 0.75 h
Brain = experiment: AUC (0 to 12 hrs) in Wistar rat brain at 10 mg/kg, ip administered as single dose by HPLC-MS/MS analysis; type: ADME, organism-based; design: dose 10 mg/kg, time < 12 hr, route intraperitoneal; conditions: in vivo
Rattus norvegicus [20] = experiment: Toxicity in Wistar rat assessed as peripheral ring distance at 10 mg/kg, ip administered for 45 mins by cued water-maze method (reference value: 67.44 +/- 4.60%); type: organism-based; conditions: in vivo, 0.75 h
[21] = Terminal elimination half-life in Wistar rat brain at 10 mg/kg, ip administered as single dose by HPLC-MS/MS analysis; type: ADME, organism-based; conditions: read-out: beta t1/2 (converted); method in brief: as §3
[22] = Terminal elimination half-life in Wistar rat plasma at 10 mg/kg, ip administered as single dose by HPLC-MS/MS analysis; type: ADME, organism-based; conditions: read-out: beta t1/2 (converted); method in brief: as §3
[23] = Drug metabolism in mouse liver microsomes assessed as CYP450 mediated-O-demethylated 7-hydroxy-2-(6-methoxypyridin-3-yl)-2H-pyrazolo[4,3-c]quinolin-3(5H)-one metabolite formation after 60 mins by LC-MS analysis; type: ADME; conditions: 1 h
Method in brief: (§5)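 The 60-min samples from the human or mouse liver microsome incubations (10 µM compound, 0.5 mg/mL protein, NADPH regenerating system, 37 °C, pH 7.4) were run on LC-MS in SIM mode with dual ESI/APCI ionization. The method was calibrated to each component's retention time and mass, and the peak intensities of the parent and O-demethylated metabolites were measured.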

[24] = Drug metabolism in mouse liver microsomes assessed as CYP450 mediated-O-demethylated 2-(6-hydroxy-3-pyridyl)-7-(trideuteriomethoxy)-5H-pyrazolo[4,3-c]quinolin-3-one metabolite formation after 60 mins by LC-MS analysis; type: ADME; conditions: 1 h; method in brief: as §5
[25] = Drug metabolism in human liver microsomes assessed as CYP450 mediated-O-demethylated 7-hydroxy-2-(6-hydroxypyridin-3-yl)-2H-pyrazolo[4,3-c]quinolin-3(5H)-one metabolite formation after 60 mins by LC-MS analysis; type: ADME; conditions: 1 h; method in brief: as §5
[26] = Drug metabolism in human liver microsomes assessed as CYP450 mediated-O-demethylated 7-hydroxy-2-(6-methoxypyridin-3-yl)-2H-pyrazolo[4,3-c]quinolin-3(5H)-one metabolite formation after 60 mins by LC-MS analysis; type: ADME; conditions: 1 h; method in brief: as §5
Mus musculus [27] = experiment: Neurotoxicity in Swiss Webster mouse assessed as induction of motor impairment at 40 mg/kg administered via oral gavage measured after 10 to 60 mins by rotarod method; type: toxicity, organism-based; conditions: in vivo
Method in brief: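 Female mice were given a single oral gavage dose of 40 mg/kg, either in 50% PBS/40% propylene glycol/10% DMSO or, for poorly soluble compounds, in 2% polyethylene glycol plus 2.5% hydroxymethyl cellulose. Rotarod performance was tested 10, 30 and 60 min after dosing, with diazepam 5 mg/kg as positive control.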

[28] = Drug metabolism in mouse liver microsomes assessed as CYP450 mediated-O-demethylated 7-hydroxy-2-(6-hydroxypyridin-3-yl)-2H-pyrazolo[4,3-c]quinolin-3(5H)-one metabolite formation after 60 mins by LC-MS analysis; type: ADME; conditions: 1 h; method in brief: as §5
[29] = Drug metabolism in human liver microsomes assessed as CYP450 mediated-O-demethylated 2-(6-hydroxy-3-pyridyl)-7-(trideuteriomethoxy)-5H-pyrazolo[4,3-c]quinolin-3-one metabolite formation after 60 mins by LC-MS analysis; type: ADME; conditions: 1 h; method in brief: as §5
[30] = Drug metabolism in mouse liver microsomes assessed as CYP450 mediated-O-demethylated 8-chloro-2-(3-hydroxyphenyl)-2H-pyrazolo[4,3-c]quinolin-3(5H)-one metabolite formation after 60 mins by LC-MS analysis; type: ADME; conditions: 1 h; method in brief: as §5
[31] = Drug metabolism in human liver microsomes assessed as CYP450 mediated-O-demethylated 8-chloro-2-(3-hydroxyphenyl)-2H-pyrazolo[4,3-c]quinolin-3(5H)-one metabolite formation after 60 mins by LC-MS analysis; type: ADME; conditions: 1 h; method in brief: as §5

Structure (SMILES) | remaining at 1 h, 10 µM [4] [%] | Cmax [6] [ng/g] | AUC(0-t) at 12 h [8] [ng·h/mL] | Tmax [9] [h] | inhibition (INH) [11] | Activity (HEK-293T) | Activity (HepG2) | Tmax [14] [h] | t1/2 (Liver) [h] | Cmax [17] [ng/mL] | remaining at 1 h, 10 µM [18] [%] | AUC (Brain) [ng·h/g] | half-life [21] [h] | half-life [22] [h] | Activity (Mus musculus [27]) | further results
O=c1c2c[nH]c3ccc(Cl)cc3c-2nn1-c1cccc(O)c1 | – | – | – | – | – | – | – | – | – | – | – | – | – | – | – | Drug metabolism [1]: Metabolite_Detected; Drug metabolism [2]: Metabolite_Detected
[2H]C([2H])([2H])Oc1ccccc1-n1nc2c3cc(Cl)ccc3[nH]cc-2c1=O | 94.9 | 65.6 | 1800 | 0.78 | Not Active | Non-Toxic | Non-Toxic | 0.78 | 16.6 | 434 | 94.8 | 269.03 | 5.54 | 3.66 | – | Activity (Rattus norvegicus [3]): 20.6%; Activity (Mus musculus [5]): Non-Toxic; Activity (Rattus norvegicus [7]): 3.5; Kp [10]: 0.15; Activity (Rattus norvegicus [12]): 2.66 kg/kg; Activity (Rattus norvegicus [13]): 9.93 m; Activity (Rattus norvegicus [15]): 6.14 m; Activity (Rattus norvegicus [16]): Non-Toxic; Activity (Rattus norvegicus [19]): 0.22 meter/s; Activity (Rattus norvegicus [20]): 69.34%
[2H]C([2H])([2H])Oc1ccc2c3nn(-c4ccc(OC)nc4)c(=O)c-3c[nH]c2c1 | 91.4 | 215 | 6020 | 1.67 | Not Active | Non-Toxic | Non-Toxic | 1 | – | 1250 | 92.3 | 1502.14 | 9.07 | 18 | Non-Toxic | Drug metabolism [23]: Metabolite_Detected; Drug metabolism [24]: Metabolite_Detected; Drug metabolism [25]: Metabolite_Detected; Drug metabolism [26]: Metabolite_Detected; Drug metabolism [28]: Metabolite_Detected; Drug metabolism [29]: Metabolite_Detected
[2H]C([2H])([2H])Oc1cccc(-n2nc3c4cc(Cl)ccc4[nH]cc-3c2=O)c1 | 76.6 | – | – | – | Not Active | Non-Toxic | Non-Toxic | – | 2.8 | – | 93 | – | – | – | Non-Toxic | Drug metabolism [30]: Metabolite_Detected; Drug metabolism [31]: Metabolite_Detected
